ChEMBL document CHEMBL1121426, “Structure-activity study of antiulcerous and antiinflammatory drugs by discriminant analysis” (J Med Chem, 1980)

Experiments:
[1] = Partition coefficient (logP); assay type: physicochemical; settings: octanol/water
Rattus norvegicus [2] = experiment: Antiulcer activity in rat at the dose of 20 mg/kg administered intraperitoneally.; assay type: functional; settings: ip, route intraperitoneal
Outline: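 Pyloric ligation was done under ether on Wistar-King rats (200-250 g, 10 per group) fasted 24 h. Drug was suspended at 10 mg/mL in 0.9% saline with a trace of Tween 80 and given ip at 20 mg/kg; controls received saline. Forestomach ulcers were scored macroscopically 18 h later as an ulcer index. Percent inhibition was taken versus the mean control index; error <±10%.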

Rattus norvegicus [3] = experiment: Tested for inhibition of edema growth in rat; assay type: functional; set-up: concentration or dose not given beside the values
Outline: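 Carrageenin paw edema in male Wistar rats (120-150 g, 10 per group). Dosing was oral, as 1% suspensions in 0.5% aqueous Na-CMC: phenylacetic acids at 100 mg/kg, aminouracils at 200 mg/kg. Paw volume was read by mercury displacement before and 3 h after injection. Percent inhibition of mean swelling was taken versus control; error <±10%.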

| SMILES | logP [1] | inhibition in vivo at 20 mg/kg (Rattus norvegicus [2]) | Inhibition (Rattus norvegicus [3]) |
| --- | --- | --- | --- |
| Nc1nc(N)nc(-c2c(Cl)cccc2Cl)n1 | 1.38 | 54% | – |
| Nc1nc(N)nc(-c2ccc(Cl)cc2Cl)n1 | 2.07 | 100% | – |
| O=C(O)Cc1cccc(F)c1 | 1.59 | – | 0% |
| Cc1cccc(CC(=O)O)c1 | 1.89 | – | 0% |
| COc1cc(CC(=O)O)cc(C(C)C)c1 | 2.75 | – | 10% |
| CCCCOc1cc(C)cc(CC(=O)O)c1 | 3.38 | – | 3% |
| CCOc1cccc(CC(=O)O)c1 | 1.88 | – | 17% |
| O=C(O)Cc1cc(O)cc(-c2ccccc2)c1 | 2.75 | – | 14% |
| COc1cc(CC(=O)O)cc(C2CCCCC2)c1 | 3.66 | – | 35% |
| COc1cc(CC(=O)O)cc(-c2ccc(F)cc2)c1 | 3.5 | – | 74% |
| COc1cc(CC(=O)O)cc(-c2ccc(Cl)cc2Cl)c1 | 4.08 | – | 60% |
| Nc1nc(N)nc(-c2cc(F)ccc2Br)n1 | 1.45 | 78% | – |
| Nc1nc(N)nc(-c2cc(F)ccc2Cl)n1 | 1.38 | 78% | – |
| Nc1nc(N)nc(-c2cc(Cl)ccc2F)n1 | 1.81 | 89% | – |
| Nc1nc(N)nc(-c2cc(C(F)(F)F)ccc2Cl)n1 | 2.27 | 51% | – |
| COc1cc(CC(=O)O)cc(-c2ccc(C)cc2)c1 | 3.72 | – | 23% |
| Cc1cc(CC(=O)O)cc(OCC(C)C)c1 | 3.33 | – | 13% |
| Cc1ccc(-c2nc(N)nc(N)n2)cc1 | 1.92 | 54% | – |
| COc1ccc(Br)cc1-c1nc(N)nc(N)n1 | 1.53 | 49% | – |
| COc1ccc(-c2cc(CC(=O)O)cc(OC)c2)cc1 | 3.28 | – | 13% |
| Nc1nc(N)nc(-c2cc(Cl)ccc2Br)n1 | 1.85 | 81% | – |
| Nc1nc(N)nc(-c2cccc(Cl)c2)n1 | 2.33 | 100% | – |
| COc1cc(C)cc(CC(=O)O)c1 | 1.94 | – | 6% |
| O=C(O)Cc1cc(O)cc(-c2ccc(Cl)cc2)c1 | 3.42 | – | 14% |
| O=C(O)Cc1cccc([N+](=O)[O-])c1 | 1.34 | – | 0% |
| Nc1nc(N)nc(-c2ccccc2[N+](=O)[O-])n1 | 0.49 | 11% | – |
| Nc1nc(N)nc(-c2ccccc2I)n1 | 1.41 | -7% | – |
| Nc1nc(N)nc(-c2ccc(Cl)cc2)n1 | – | 69% | – |

| SMILES | logP [1] | inhibition in vivo at 20 mg/kg (Rattus norvegicus [2]) | Inhibition (Rattus norvegicus [3]) |
| --- | --- | --- | --- |
| Nc1nc(N)nc(-c2cccc([N+](=O)[O-])c2)n1 | 1.57 | 85% | – |
| O=C(O)Cc1cccc(Br)c1 | 2.36 | – | 0% |
| Nc1nc(N)nc(-c2cccc(F)c2)n1 | 1.73 | 70% | – |
| Nc1nc(N)nc(-c2cccc(C(F)(F)F)c2)n1 | 2.67 | 81% | – |
| Nc1nc(N)nc(-c2ccc(F)cc2)n1 | 1.61 | 84% | – |
| Nc1nc(N)nc(-c2cccc(SC(F)(F)F)c2)n1 | 3.2 | 87% | – |
| Nc1nc(N)nc(-c2ccc([N+](=O)[O-])cc2)n1 | 1.6 | 41% | – |
| Nc1nc(N)nc(-c2ccccc2Br)n1 | 1.26 | 26% | – |
| Nc1nc(N)nc(-c2ccc(Cl)cc2Br)n1 | 2.09 | 96% | – |
| Cc1ccccc1-c1nc(N)nc(N)n1 | 1.26 | 28% | – |
| O=C(O)Cc1cccc(Cl)c1 | 1.59 | – | 0% |
| CCOc1ccccc1-c1nc(N)nc(N)n1 | 1.03 | -5% | – |
| CS(=O)(=O)c1cccc(-c2nc(N)nc(N)n2)c1 | 0.29 | -6% | – |
| Nc1nc(N)nc(-c2cc(Br)ccc2F)n1 | 1.94 | 100% | – |
| Nc1nc(N)nc(-c2cc(Br)ccc2Br)n1 | 2.09 | 43% | – |
| CSc1cccc(-c2nc(N)nc(N)n2)c1 | 2.16 | 49% | – |
| Nc1nc(N)nc(-c2ccccc2Cl)n1 | 1.19 | 36% | – |
| Cc1c(N2CCOCC2)c(=O)n(C)c(=O)n1C1CCCCC1 | 2.39 | – | 44% |
| Nc1nc(N)nc(-c2cccc(Br)c2)n1 | 2.44 | 96% | – |
| COc1cc(CC(=O)O)cc(-c2ccccc2Cl)c1 | 3.66 | – | 75% |
| COc1ccccc1-c1nc(N)nc(N)n1 | 0.58 | 1% | – |
| COc1cccc(CC(=O)O)c1 | 1.45 | – | -3% |
| Nc1nc(N)nc(-c2cc(Br)ccc2Cl)n1 | 2.04 | 86% | – |
| COc1cc(CC(=O)O)cc(-c2ccc(Cl)cc2)c1 | 3.71 | – | 66% |
| Nc1nc(N)nc(-c2ccccc2)n1 [BENZOGUANAMINE] | 1.36 | 70% | – |
| CC(C)Cc1ccc(CC(=O)O)cc1 [IBUFENAC] | 3.38 | – | 32% |
| Nc1nc(N)nc(-c2cc(Cl)ccc2Cl)n1 [IRSOGLADINE] | 1.97 | 100% | – |

Now from value to compound, other results behind:

| logP [1] | SMILES | inhibition in vivo at 20 mg/kg (Rattus norvegicus [2]) | Inhibition (Rattus norvegicus [3]) |
| --- | --- | --- | --- |
| 1.44 | C=CCn1c(C)c(N(C)C)c(=O)n(-c2ccccc2)c1=O | – | 54% |
| 2.11 | CCN(CC)c1c(C)n(C)c(=O)n(-c2ccccc2)c1=O | – | 45% |
| 0.99 | Cc1c(N(C)C)c(=O)n(C)c(=O)n1C | – | 37% |
| 1.4 | Cc1c(N(C)C)c(=O)[nH]c(=O)n1-c1ccccc1 | – | 35% |
| 1.19 | Cc1c(N(C)C)c(=O)n(C)c(=O)n1-c1ccccc1 | – | 65% |
| 2.59 | C=CCN(CC=C)c1c(C)n(-c2ccccc2)c(=O)n(C)c1=O | – | 46% |
| 1.96 | COc1ccc(-n2c(C)c(N(C)C)c(=O)n(C)c2=O)cc1 | – | 41% |
| 1.3 | Cc1c(N(C)C)c(=O)n(-c2ccccc2)c(=O)n1C | – | 44% |
| 1.12 | Cc1c(N(C)C)c(=O)n(CCO)c(=O)n1-c1ccccc1 | – | 34% |
| 0.85 | Cc1c(N(C)C)c(=O)n(-c2ccccc2)c(=O)n1CCO | – | 31% |
| 2.78 | CCN(CC)c1c(C)n(-c2ccccc2)c(=O)n(CC)c1=O | – | 53% |
| 3.3 | COc1cc(CC(=O)O)cc(-c2ccccc2)c1 | – | 68% |
| 2.2 | CCN(CC)c1c(C)n(CC)c(=O)n(-c2ccccc2)c1=O | – | 57% |
| 2.76 | Cc1c(N2CCCCC2)c(=O)n(-c2ccccc2)c(=O)n1C | – | 27% |
| 0.69 | Cc1c(N2CCOCC2)c(=O)n(-c2ccccc2)c(=O)n1C | – | 35% |
| 1.2 | CCCNc1c(C)n(C)c(=O)n(-c2ccccc2)c1=O | – | 64% |
| 2.29 | CCn1c(=O)c(N(C)C)c(C)n(-c2ccccc2)c1=O | – | 51% |
| 1.69 | CCCCNc1c(C)n(C)c(=O)n(-c2ccccc2)c1=O | – | 48% |
| 2.32 | Cc1c(N(C)C)c(=O)n(C)c(=O)n1-c1ccc(Cl)cc1 | – | 41% |
| 2.19 | CCN(CC)c1c(C)n(-c2ccccc2)c(=O)n(C)c1=O | – | 46% |
| 1.48 | Cc1c(NCC(C)C)c(=O)n(-c2ccccc2)c(=O)n1C | – | 58% |
| 1.7 | CCCNc1c(C)n(-c2ccccc2)c(=O)n(C)c1=O | – | 45% |
| 1.98 | C=CCn1c(=O)c(N(C)C)c(C)n(-c2ccccc2)c1=O | – | 75% |
| 2.26 | Cc1c(N2CCCC2)c(=O)n(-c2ccccc2)c(=O)n1C | – | 32% |
| 1.65 | CCc1ccccc1-c1nc(N)nc(N)n1 | 20% | – |
